Among the data in ChEMBL document CHEMBL1770118, “A new class of β-carboline alkaloid-peptide conjugates with therapeutic efficacy in acute limb ischemia/reperfusion injury” (Eur J Med Chem, 2011) are EC50 and Activity values, retold here.

The source made the active and inactive calls. No cut-off for these calls is given here. *1 amine or outer side, *2 acyl side, *3 side chain or, on linkers, in order; H or OH if unused. Where a SMILES comes first, the peptide text is derived from it. [ ]: non-standard residue; d: D form. X2 = COc1cc([C@@H]2c3[nH]c4ccccc4c3C[C@@H](C(=O)[*:2])N2[*:1])ccc1O; X3 = COc1ccc([C@@H]2c3[nH]c4ccccc4c3C[C@@H](C(=O)[*:2])N2[*:1])cc1; X1 = O=C([C@@H]1Cc2c([nH]c3ccccc23)[C@@H](c2ccccc2O)N1[*:1])[*:2]

The test system of test [1] is PC-12. The experiment in a line: Antioxidant activity in rat PC12 cells assessed as protection against nitric oxide-induced reduction of cell viability pretreated 1 he before nitric oxide challenge incubated for 1 hr followed by washout measured after 14 hrs by MTT assay. The format is functional, cell-based. In outline:
(§1)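 PC12 cells were grown in DMEM with 10% heat-inactivated horse serum and 5% FBS, then seeded at 20,000/well on poly-lysine. After 24 h, cells were pretreated with compound at five concentrations for 1 h. Damage was 1 h with: NO, 2 mM sodium nitroprusside; H₂O₂, 1 mM; ·OH, H₂O₂/Fe(II). Medium was replaced, and MTT survival was read after 14 h. EC50 was derived.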

In test [2] the test system is PC-12. Nature of the test: Antioxidant activity in rat PC12 cells assessed as protection against hydrogen peroxide-induced reduction of cell viability pretreated 1 he before […] incubated for 1 hr followed by washout measured after 14 hrs by MTT assay. The format is functional, cell-based. In outline: as §1
The test system of test [3] is PC-12. Nature of the test: Antioxidant activity in rat PC12 cells assessed as protection against hydroxyl radical-induced reduction of cell viability pretreated 1 he before […] incubated for 1 hr followed by washout measured after 14 hrs by MTT assay. The format is functional, cell-based. The method in brief:
as §1

The test system of another test is Rattus norvegicus. The experiment in a line: Antithrombotic activity in Wistar rat assessed as reduction of dry thrombus weight at 10 umol/kg. The format is functional, organism-based.

Turning to `COc1cc([C@H]2N[C@H](C(=O)O)Cc3c2[nH]c2ccccc32)ccc1O`, the EC50 with PC-12 [1] was 77 µM; in the test on PC-12 [2], 38 µM; in the test with PC-12 [3], 72 µM.
On the same counts, the results for `COc1ccc([C@H]2N[C@H](C(=O)O)Cc3c2[nH]c2ccccc32)cc1` are 77 µM, 38 µM and 72 µM.
For `COc1cc([C@H]2N[C@H](C(=O)NCC(=O)N[C@@H](CCCNC(=N)N)C(=O)N3CCC[C@H]3C(=O)N[C@@H](C)C(=O)N[C@@H](CCCCN)C(=O)O)Cc3c2[nH]c2ccccc32)ccc1O` (H-[X2]GRPAK-OH), the outcome in the test on Rattus norvegicus was Active.
For `C[C@H](NC(=O)[C@@H]1Cc2c([nH]c3ccccc23)[C@@H](c2ccccc2O)N1)C(=O)N[C@@H](CCCNC(=N)N)C(=O)N1CCC[C@H]1C(=O)N[C@@H](C)C(=O)N[C@@H](CCCCN)C(=O)O` (H-[X1]ARPAK-OH), the outcome in the test on Rattus norvegicus was Active.
Regarding `C[C@H](N)C(=O)N[C@@H](CCCN=C(N)N)C(=O)N1CCC[C@H]1C(=O)N[C@@H](C)C(=O)N[C@@H](CCCCN)C(=O)O` (H-ARPAK-OH), the result in the test with Rattus norvegicus was Active.
On to `O=C(O)[C@@H]1Cc2c([nH]c3ccccc23)[C@@H](c2ccccc2O)N1`, for which the EC50 in the test on PC-12 [1] was determined as 77 µM; in the test with PC-12 [2] it was 38 µM; in the test with PC-12 [3], 72 µM.
With `C[C@H](NC(=O)[C@@H]1CCCN1C(=O)[C@H](CCCNC(=N)N)NC(=O)CNC(=O)[C@@H]1Cc2c([nH]c3ccccc23)[C@@H](c2ccccc2O)N1)C(=O)N[C@@H](CCCCN)C(=O)O` (H-[X1]GRPAK-OH), the result in the test on Rattus norvegicus was Active.
The same measure, in the same setting: then `COc1ccc([C@H]2N[C@H](C(=O)NCC(=O)N[C@@H](CCCNC(=N)N)C(=O)N3CCC[C@H]3C(=O)N[C@@H](C)C(=O)N[C@@H](CCCCN)C(=O)O)Cc3c2[nH]c2ccccc32)cc1` (H-[X3]GRPAK-OH), with “Active”.
On to `COc1cc([C@H]2N[C@H](C(=O)N[C@@H](C)C(=O)N[C@@H](CCCNC(=N)N)C(=O)N3CCC[C@H]3C(=O)N[C@@H](C)C(=O)N[C@@H](CCCCN)C(=O)O)Cc3c2[nH]c2ccccc32)ccc1O` (H-[X2]ARPAK-OH), for which the outcome in the test with Rattus norvegicus was Active.
In the case of `COc1ccc([C@H]2N[C@H](C(=O)N[C@@H](C)C(=O)N[C@@H](CCCNC(=N)N)C(=O)N3CCC[C@H]3C(=O)N[C@@H](C)C(=O)N[C@@H](CCCCN)C(=O)O)Cc3c2[nH]c2ccccc32)cc1` (H-[X3]ARPAK-OH), the outcome in the test with Rattus norvegicus was Active.
For `C[C@H](NC(=O)[C@@H]1CCCN1C(=O)[C@H](CCCN=C(N)N)NC(=O)CN)C(=O)N[C@@H](CCCCN)C(=O)O` (H-GRPAK-OH), the outcome in the test with Rattus norvegicus was Active.
